ChEMBL document CHEMBL3045703, “Synthesis and insect antifeedant activity of plumbagin derivatives with the amino acid moiety” (2009)

What was measured:
Type in all cases: functional
Achaea janata [1] = assay: Toxicity in third instar larvae of Achaea janata assessed as mortality at 1 ug/insect measured after 4 to 28 days by topical bioassay
Spodoptera litura [2] = assay: Toxicity in third-instar larvae of tobacco caterpillar Spodoptera litura assessed as mortality at 1 ug/insect measured after 4 to 28 days by topical bioassay
Achaea janata [3] = assay: Toxicity in third instar larvae of Achaea janata assessed as mortality at 4 ug/insect measured after 4 to 28 days by topical bioassay
Spodoptera litura [4] = assay: Toxicity in third-instar larvae of tobacco caterpillar Spodoptera litura assessed as mortality at 4 ug/insect measured after 4 to 28 days by topical bioassay
Achaea janata [5] = assay: Antifeedant activity against third instar larvae of Achaea janata in compound treated fresh castor leaves assessed as consumption at 28 +/- 2 degC, relative humidity 65 +/- 5 measured after 6 to 24 hr
Summary of the method: (§1)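 No-choice leaf-disk test on castor leaf discs; control discs got solvent only. Prestarved third instar larvae reared on fresh castor leaves at 28 ± 2 °C, RH 65 ± 5, 16:8 light/dark. Consumed area tracked at 6, 12 and 24 h and measured with a leaf area meter. Antifeedant index = (C − T)/(C + T) × 100. 10 sets per concentration, each test run in triplicate; mean ± SD.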

Spodoptera litura [6] = assay: Antifeedant activity against third-instar larvae of tobacco caterpillar Spodoptera litura in compound treated fresh castor leaves assessed as consumption at 28 +/- 2 degC, relative humidity 65 +/- 5 measured after 6 to 24 hr; summary of the method: as §1
Achaea janata [7] = assay: Antifeedant activity against third instar larvae of Achaea janata in compound treated fresh castor leaves assessed as consumption at 0.1% measured after 6 to 24 hr; summary of the method: as §1
Spodoptera litura [8] = assay: Antifeedant activity against third-instar larvae of tobacco caterpillar Spodoptera litura in compound treated fresh castor leaves assessed as consumption at 0.1% measured after 6 to 24 hr; summary of the method: as §1

Row | Compound | mortality (Achaea janata [1]) [%] | mortality (Spodoptera litura [2]) [%] | mortality (Achaea janata [3]) [%] | mortality (Spodoptera litura [4]) [%] | antifeedant EC50 (Achaea janata [5]) [microg/cm2] | Antifeedant EC50 (leaf-consumption) (Spodoptera litura [6]) [microg/cm2] | Activity (Achaea janata [7]) [%] | Activity (Spodoptera litura [8]) [%]
1 | C/C=C(\C)C(=O)O[C@H]1C[C@@H](OC(C)=O)[C@@]2(C(=O)OC)CO[C@H]3[C@@H](O)[C@@](C)([C@]45O[C@@]4(C)[C@@H]4C[C@H]5O[C@@H]5OC=C[C@@]54O)[C@H]4[C@]1(CO[C@]4(O)C(=O)OC)[C@@H]32 [AZADIRACHTIN A] | 93.6 | 84 | – | – | – | – | – | –
2 | COc1cccc2c1C(=O)C(NCCOC(=O)[C@H](CCSC)NC(C)=O)=C(C)C2=O | – | – | 100 | <20 | 37.37 | 48.47 | – | –
3 | COc1cccc2c1C(=O)C(NCCOC(=O)[C@@H](NC(C)=O)C(C)C)=C(C)C2=O | – | – | 32.6 | 84.5 | 104.59 | >500 | – | –
4 | COc1cccc2c1C(=O)C(NCCOC(=O)[C@H](Cc1ccccc1)NC(C)=O)=C(C)C2=O | – | – | 23.4 | <20 | 51.96 | 105.93 | – | –
5 | COc1cccc2c1C(=O)C(NCCOC(=O)[C@H](Cc1ccc(O)cc1)NC(C)=O)=C(C)C2=O | – | – | 24.6 | <20 | 199.45 | 461 | – | –
6 | CC[C@H](C)[C@H](NC(C)=O)C(=O)OCCNC1=C(C)C(=O)c2cccc(OC)c2C1=O | – | – | <20 | <20 | 292 | >500 | – | –
7 | COc1cccc2c1C(=O)C(NCCOC(=O)[C@H](CC(C)C)NC(C)=O)=C(C)C2=O | – | – | <20 | 74.2 | >500 | 466.28 | – | –
8 | COc1cccc2c1C(=O)C(NCCOC(=O)CNC(C)=O)=C(C)C2=O | – | – | 100 | <20 | 69.51 | 36.87 | – | –
9 | COc1cccc2c1C(=O)C(NCCOC(=O)CCCNC(C)=O)=C(C)C2=O | – | – | <20 | <20 | >500 | 247.59 | – | –
10 | COc1cccc2c1C(=O)C(NCCOC(=O)c1ccc(NC(C)=O)cc1)=C(C)C2=O | – | – | <20 | 63.8 | 268.88 | 117.25 | – | –
11 | CC1=CC(=O)c2c(O)cccc2C1=O [PLUMBAGIN] | – | – | <20 | <20 | – | – | 35.69 | 26
12 | COc1cccc2c1C(=O)C(NCCOC(=O)[C@H](CS)NC(C)=O)=C(C)C2=O | – | – | <20 | 100 | >500 | >500 | – | –
13 | COc1cccc2c1C(=O)C(NCCOC(=O)[C@H](C)NC(C)=O)=C(C)C2=O | – | – | <20 | <20 | 340.63 | >500 | – | –
